Rows were chosen to be rich in hits. Some 2.9% of all compounds tested hit in one or more screens of this group.
TRPC4 act – activators of mouse TRPC4 channel, primary screen, Fluo4 calcium, HEK293 TRPC4beta/mu-opioid cells. AID 2237, 2010. 310,000 compounds, 0.49% hits. Short transient receptor potential channel 4 (Mus musculus), Q9QUQ5. B-score at 10 µM. Fluo4 calcium fluorescence; hits give high values;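 active means B-score above 5 SD of library B-scores, and initial fluorescence ratio not above library mean plus 5 SD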;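 further: positive B-score marks a calcium rise read as TRPC4 activation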
Target sequence (Q9QUQ5 whole entry, looked up): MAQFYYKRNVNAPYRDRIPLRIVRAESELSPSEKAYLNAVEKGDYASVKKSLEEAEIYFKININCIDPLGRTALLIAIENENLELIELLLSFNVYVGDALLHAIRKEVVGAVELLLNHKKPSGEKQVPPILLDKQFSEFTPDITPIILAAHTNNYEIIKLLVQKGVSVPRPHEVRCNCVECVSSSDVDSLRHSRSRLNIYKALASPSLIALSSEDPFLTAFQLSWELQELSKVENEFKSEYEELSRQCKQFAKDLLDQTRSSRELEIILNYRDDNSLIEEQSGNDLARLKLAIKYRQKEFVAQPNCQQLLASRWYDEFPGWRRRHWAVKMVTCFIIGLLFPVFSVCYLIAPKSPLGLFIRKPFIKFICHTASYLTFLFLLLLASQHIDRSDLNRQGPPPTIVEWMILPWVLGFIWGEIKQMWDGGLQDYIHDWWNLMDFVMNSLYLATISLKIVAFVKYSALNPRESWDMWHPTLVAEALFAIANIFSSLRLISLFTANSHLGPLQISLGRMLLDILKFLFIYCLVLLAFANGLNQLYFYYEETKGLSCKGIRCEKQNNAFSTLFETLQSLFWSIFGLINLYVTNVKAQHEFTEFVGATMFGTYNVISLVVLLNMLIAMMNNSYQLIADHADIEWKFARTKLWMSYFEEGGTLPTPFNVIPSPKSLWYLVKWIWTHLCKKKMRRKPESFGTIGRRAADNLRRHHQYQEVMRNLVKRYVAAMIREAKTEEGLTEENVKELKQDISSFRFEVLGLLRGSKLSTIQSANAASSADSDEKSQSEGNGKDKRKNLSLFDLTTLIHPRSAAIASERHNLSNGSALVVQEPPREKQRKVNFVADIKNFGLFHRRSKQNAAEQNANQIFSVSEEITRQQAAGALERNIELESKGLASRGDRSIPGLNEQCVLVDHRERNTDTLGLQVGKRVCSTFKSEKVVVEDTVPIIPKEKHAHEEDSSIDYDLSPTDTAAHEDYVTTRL
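system = HEK293 cells stably co-expressing mouse TRPC4beta and mu-opioid receptor | schedule = Fluo4 dye loading 45 min at room temperature, 110 s recording | measure = B-scored integrated calcium fluorescence ratio | signal = Fluo4 calcium-sensitive dye fluorescence, kinetic, 1 Hz baseline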
Kir21 inh – inhibitors of mouse Kir2.1 inward-rectifier potassium channel; 310,000 compounds, 0.85% hits; HEK293-Kir2.1, FluxOR thallium flux fluorescence; hits give low values; B-score at 10 µM;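 active means fluorescence ratio B-score at or below minus 3 SD of library scores, with starting-brightness B-score within 2 SD, cut at about -4.2 in these data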;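 further: channel flux triggered by added potassium and thallium sulfate stimulus; B-score of peak minus minimum fluorescence over baseline after thallium stimulus; more negative B-score means stronger Kir2.1 block with less thallium influx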
TRPC4 PAM – positive allosteric modulators of TRPC4, primary screen, cell-based, mouse TRPC4beta, HEK293 mu-opioid, Fluo-4 calcium. AID 2227, 2009. DAMGO EC20, Fluo-4 Ca2+ flux; hits give high values. B-score at 10 µM. 310,000 compounds, 0.42% hits;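 active means B-score of calcium response area above 5 SD of library B-scores, with initial fluorescence ratio within 5 SD of library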;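 further: B-score of integrated fluorescence ratio over time as area under calcium response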
TRPC6 activator – mouse TRPC6 channel activators, primary screen, cell-based, HEK293, membrane potential dye; HEK293-TRPC6 membrane potential dye fluorescence; hits give high values; B-score at 10 µM; 310,000 compounds, 0.13% hits; AID 2550, 2010;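 active means B-score of the integrated fluorescence ratio above library mean plus 3 SD, and starting fluorescence ratio within library mean plus 5 SD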;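 further: higher score means more depolarization so channel activation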
TRPC6 inh – mouse TRPC6 channel inhibitors, primary screen, cell-based, HEK293, membrane potential dye. B-score at 10 µM. Short transient receptor potential channel 6 (Mus musculus), Q61143. ACh-evoked depolarization; hits give low values. 310,000 compounds, 1.1% hits;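 active means B-score under library mean minus 3 SD, initial fluorescence not abnormally high, positive integrated signal ratio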;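 further: B-score derived from integrated fluorescence ratio over the kinetic read; more negative B-score means stronger inhibition of depolarization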
TRPC4 inh – inhibitors of mouse TRPC4 channel, primary screen, Fluo4 calcium, HEK293 TRPC4beta/mu-opioid cells | B-score at 10 µM | Short transient receptor potential channel 4 (Mus musculus), Q9QUQ5 | DAMGO-evoked Fluo4 calcium flux; hits give low values | 300,000 compounds, 0.39% hits | AID 2247, 2010;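 active means B-score over 3 SD under the library average, no early fluorescence shift, positive overall ratio signal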
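Assay system – HEK293 line stably carrying TRPC4beta and mu-opioid receptor · Doses – single dose · Detection – Fluo4 calcium-dye fluorescence, kinetic read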
An asterisk follows results filed as active; i = inactive.

SMILES | TRPC4 act | Kir21 inh | TRPC4 PAM | TRPC6 activator | TRPC6 inh | TRPC4 inh
c1ccc(CSc2nnc(-c3ccco3)n2Cc2ccco2)cc1 | i | -1.4 | i | i | i | i
Cc1c(Br)c([N+](=O)[O-])nn1CC(=O)NCC1CCCO1 (configuration not stated) | i | -0.45 | i | i | i | i
Cc1cc(OCC(=O)NNC(=S)NC(=O)c2cccs2)ccc1Cl | i | -2 | 19* | i | i | i
CCn1c(N2CCN(S(=O)(=O)c3ccc(Cl)cc3)CC2)nc2ccccc21 | i | -0.11 | i | i | i | i
Cc1ccc(NC(=O)CCN2CC(C)OC(C)C2)cc1C (configuration not stated) | i | -2.1 | i | i | i | i
O=C1c2ccccc2C(O)N1Cc1ccco1 (configuration not stated) | i | -0.89 | i | i | i | i
Cc1cc(NC(=O)C(C)SCC(=O)N(C)CC(=O)Nc2ccccc2Br)no1 (configuration not stated) | i | -0.88 | i | i | i | i
CCCC/C(C)=N/NC(=O)Nc1ccccc1 | 74* | 0.05 | i | i | i | i
COc1c(Cl)cc(Cl)cc1CNCCNCCO | i | 1.2 | 11* | i | i | i
COc1ccc(-n2cc(CNCc3cccnc3)c(-c3cccc(F)c3)n2)cc1 | 94* | -0.19 | i | i | i | i
O=C(Nc1ccccc1)C(Cl)C(=O)c1ccccc1 (configuration not stated) | i | -8.3* | i | i | i | i
COc1cccc(CN2CCNC(=O)C2CC(=O)N(C)C2CCCCC2)c1OC (configuration not stated) | i | 0.09 | i | i | i | i
CC1CCN(S(=O)(=O)N2CCC(C(=O)NCCc3ccccc3)CC2)CC1 | i | -1.2 | i | i | i | i
COc1ccc(-n2nc3c(c2NC(=O)c2ccc(S(=O)(=O)N4CCOCC4)cc2)CS(=O)C3)cc1 (configuration not stated) | i | -0.94 | i | i | i | i
CN(C)CCCNc1ncnc2oc(-c3ccccc3)c(-c3ccccc3)c12 | i | -4.6* | i | i | i | i
Cc1cc(/C=C2/C(=N)N3C(=NC2=O)SN=C3S(C)(=O)=O)c(C)n1-c1ccccc1F | i | 0.09 | i | i | i | -6*
Cc1cccc(NC(=O)CSCC(=O)Nc2ccccc2N2CCCC2)c1 | i | -4.3* | i | i | i | i
CN(C)C(CNC(=O)c1cccs1)c1cccnc1 (configuration not stated) | i | 2.9 | i | i | i | i
CCn1c(=O)c2cc(C(=O)N(C)c3cc(C)ccc3OC)sc2c2ccccc21 | i | -0.93 | i | i | i | -6*
COc1ccccc1-c1c(C)oc2c(CN3CCCC(C)C3)c(O)ccc2c1=O (configuration not stated) | i | 4.1 | i | i | i | i
COc1ccc(/C=C/c2nc(S(=O)(=O)c3ccccc3)c(N(C)C)o2)cc1 | i | 0.18 | i | i | i | i
COc1ccc(C)cc1N(C(=O)c1ccccc1F)c1nc2ccccc2s1 | i | -1.8 | i | i | i | -6*
Cc1nn(-c2cc(C(F)(F)F)ccc2Cl)c2nc(C(F)(F)F)[nH]c(=O)c12 | i | -1.7 | i | i | i | i
Cc1cc(C)c(S(=O)(=O)N2CCN(CCO)CC2)c(C)c1 | i | 1.1 | i | i | i | i
O=C(OCC1CCNCC1)c1ccc2c(c1)OCO2 | 62* | 0.02 | i | i | i | i
SMILES | TRPC4 act | Kir21 inh | TRPC4 PAM | TRPC6 activator | TRPC6 inh | TRPC4 inh
Cc1occc1C(=O)Nc1cnn(CCCC(=O)O)c1 | i | 2.6 | i | i | i | i
CCCc1noc2c1/C(=N\O)CC(CC(C)SCC)C2 (configuration not stated) | i | -0.92 | i | i | i | -6*
CCOC(=O)C1(CCOc2ccccc2)CCN(Cc2ccc3c(c2)OCCO3)CC1 | 61* | -1.1 | i | i | i | i
COc1ccc(OC)c(S(=O)(=O)Nc2ccccc2C)c1 | i | 0.38 | i | i | i | i
CN(Cc1ccccc1F)Cc1cc(=O)oc2cc(O)c(Cl)cc12 | i | -0.08 | i | i | i | i
Cc1nonc1OCCn1c([N+](=O)[O-])cnc1C | i | 0.93 | i | i | i | i
O=C(Oc1ccc(C(=S)N2CCCCC2)cc1)c1ccccc1 | i | -4.6* | i | i | i | i
CCCc1nc2ccccc2n1CCc1ccccc1 | i | -6.3* | i | i | i | i
CC1Cc2ccccc2N1C(=O)CN1CCCCC1 (configuration not stated) | i | 0.2 | i | i | i | i
CC(C)Cc1cc(C(=O)N2CCCC(CO)(Cc3ccc(F)cc3F)C2)n[nH]1 (configuration not stated) | i | -2 | i | i | i | i
CC(=O)/C(=N/Nc1ccc([N+](=O)[O-])cc1)N1CCCc2ccccc21 | i | -0.78 | i | i | i | i
COc1ccc(OC)c(S(=O)(=O)Nc2ccccc2SC)c1 | i | -4.6* | i | i | i | i
CCn1c(N2CCN(C(=S)NC)CC2)nc2ccccc21 | 68* | 0.46 | i | i | i | i
Cc1nn2c(N3CCOCC3)cc(C(C)C)nc2c1-c1ccccc1 | i | -2 | i | i | i | i
Cc1onc(-c2ccccc2)c1C(=O)NNC(=S)NC(=O)/C=C/c1cccs1 | 52* | -1.6 | i | i | i | i
CCCCN(C)CCNC(=O)c1cc(-c2cccnc2)nc2ccc(S(=O)(=O)N3CCC(C)CC3)cc12 | 57* | -0.19 | i | i | i | i
CCOC(=O)C1=C(C)N(C)C(=S)NC1c1ccccc1Cl (configuration not stated) | i | -2.1 | i | i | i | i
COc1nc(-c2ccccc2Cl)ccc1C#N | i | 1.2 | i | i | i | -6*

Screening data deposited in PubChem by Johns Hopkins Ion Channel Center.
